Source: ChEMBL document CHEMBL1921710, “Anti-staphylococcal activity and β-lactam resistance attenuating capacity of structural analogues of (-)-epicatechin gallate” (2011)
In brackets after ≈: the same amount, converted by molar mass. Activity calls are given as the source filed them. The calls are words filed in the database; no cut-off is given here.

What was measured:
Staphylococcus aureus [1] = assay: Antistaphylococcal activity against epidemic Staphylococcus aureus isolate 16 by CLSI broth microplate assay; assay type: functional
Method in brief: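 MIC against MRSA clinical isolate EMRSA-16, measured by CLSI broth microplate dilution. Compounds were dissolved in 60% v/v EtOH, then diluted into broth.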

Staphylococcus aureus [2] = assay: Potentiation of oxacillin-induced antistaphylococcal activity against epidemic Staphylococcus aureus isolate 16 at 12.5 ug/mL by CLSI broth microplate assay; assay type: functional, organism-based
Method in brief: (§1)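 Oxacillin MIC against EMRSA-16 with the analogue held at a fixed concentration. Run in 96-well trays with about 10^4 CFU in 100 μl Mueller–Hinton broth containing 2% w/v NaCl. Compounds were dissolved in 60% v/v EtOH before dilution into broth.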

Staphylococcus aureus [3] = assay: Potentiation of oxacillin-induced antistaphylococcal activity against epidemic Staphylococcus aureus isolate 16 at 6.25 ug/mL by CLSI broth microplate assay; assay type: functional, organism-based; method in brief: as §1

| Structure (SMILES) | MIC (Staphylococcus aureus [1]) [µg/mL] | Activity (Staphylococcus aureus [2]) | Activity (Staphylococcus aureus [3]) |
| --- | --- | --- | --- |
| Cc1onc(-c2ccccc2)c1C(=O)N[C@@H]1C(=O)N2[C@@H]1SC(C)(C)[C@@H]2C(=O)O [OXACILLIN] | 512 (≈ 1280 µM) | – | – |
| O=C(O[C@@H]1Cc2c(O)cc(O)cc2O[C@@H]1c1cc(O)cc(O)c1)c1cc(O)c(O)c(O)c1 | 128 (≈ 289 µM) | Active | – |
| O=C(O[C@@H]1Cc2c(O)cc(O)cc2O[C@@H]1c1ccc(O)c(O)c1)c1cc(O)c(O)c(O)c1 [EPICATECHIN GALLATE] | 128 (≈ 289 µM) | Active | – |
| O=C(N[C@@H]1Cc2c(O)cc(O)cc2O[C@@H]1c1ccc(O)c(O)c1)c1cc(O)c(O)c(O)c1 | – | Active | – |
| O=C(O[C@@H]1Cc2c(O)cc(O)cc2O[C@@H]1c1ccccc1)c1cc(O)c(O)c(O)c1 | 64 (≈ 156 µM) | Active | Active |

The next lines start with results.

| MIC (Staphylococcus aureus [1]) [µg/mL] | Structure (SMILES) | Activity (Staphylococcus aureus [2]) | Activity (Staphylococcus aureus [3]) |
| --- | --- | --- | --- |
| 16 (≈ 42.3 µM) | O=C(O[C@@H]1Cc2ccccc2O[C@H]1c1ccccc1)c1cc(O)c(O)c(O)c1 | Active | Active |
| 128 (≈ 300 µM) | O=C(O[C@@H]1Cc2c(O)cc(O)cc2O[C@@H]1c1cccc(O)c1)c1cc(O)c(O)c(O)c1 | Active | – |
| 16 (≈ 42.3 µM) | O=C(O[C@@H]1Cc2ccccc2O[C@@H]1c1ccccc1)c1cc(O)c(O)c(O)c1 | Active | Active |
